Calls of active or inactive are those of the source. The calls are words filed in the database; no cut-off is given here.
Experiments:
Danio rerio [1] = species on record: Danio rerio; assay: Inhibition of B-myb-mediated mitotic deffects in zebrafish bmyb mutant crb embryos assessed as prometaphase arrest at 10 uM by pH3 and alpha tubulin staining
B-myb (Danio rerio) [2] = molecular target: T1, B-myb (Danio rerio) (UniProt Q4KMF7); assay: Inhibition of B-myb mediated mitotic deffects in wild-type zebrafish assessed as suppression of polyploidy at […] at 24 hrs post fertilization […]
T1 sequence (whole entry): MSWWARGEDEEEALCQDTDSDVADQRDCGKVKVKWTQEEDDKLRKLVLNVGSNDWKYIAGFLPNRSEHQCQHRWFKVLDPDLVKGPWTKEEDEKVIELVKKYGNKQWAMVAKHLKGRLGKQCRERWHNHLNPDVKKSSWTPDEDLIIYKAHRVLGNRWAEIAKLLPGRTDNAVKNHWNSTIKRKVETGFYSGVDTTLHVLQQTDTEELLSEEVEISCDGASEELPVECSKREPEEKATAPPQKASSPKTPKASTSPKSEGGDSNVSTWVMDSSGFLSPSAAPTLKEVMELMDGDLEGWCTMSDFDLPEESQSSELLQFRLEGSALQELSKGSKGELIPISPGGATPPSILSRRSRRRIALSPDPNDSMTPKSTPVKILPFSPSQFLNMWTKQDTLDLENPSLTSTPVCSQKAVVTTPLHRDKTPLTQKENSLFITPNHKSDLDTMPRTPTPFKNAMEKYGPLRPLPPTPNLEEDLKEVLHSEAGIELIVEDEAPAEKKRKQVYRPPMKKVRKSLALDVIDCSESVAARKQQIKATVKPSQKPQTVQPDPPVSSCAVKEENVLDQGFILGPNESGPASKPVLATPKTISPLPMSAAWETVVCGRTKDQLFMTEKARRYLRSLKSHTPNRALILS
In short: (§1)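 Control and treated embryos, […] overnight, disaggregated and DNA content (2n/4n/8n) measured by flow cytometry. Individual-embryo FACS used a cell-suspension aliquot for genotyping.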

[3] = Induction of S to M phase cell cycle progression in zebrafish bmyb mutant embryo cells assessed as Brdu incorporation; assay type: functional, Danio rerio
B-myb (Danio rerio) [4] = molecular target: T1, B-myb (Danio rerio); assay: Inhibition of B-myb-mediated mitotic deffects in wild-type zebrafish assessed as number of centrosomes in pH3 -positive cells at […] at 24 hrs post fertilization by pH3 and […] staining; assay type: cell-based
Danio rerio [5] = species on record: Danio rerio; assay: Inhibition of B-myb-mediated mitotic deffects in zebrafish bmyb mutant crb embryos
In short: (§2)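 crb heterozygote incrosses; embryos in E3 with 1% DMSO at 28.5 °C, compound added at 4 hpf and kept until 24 hpf ([…] except in dose-response). Fixed in 4% paraformaldehyde and whole-mount stained for serine-10-phosphorylated histone H3. All pH3-positive cells in the tail distal to the yolk extension counted, at least five embryos per condition. Embryos genotyped by RFLP. ED50 from dose-response.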

Danio rerio [6] = species on record: Danio rerio; assay: Inhibition of B-myb-mediated mitotic deffects in zebrafish bmyb mutant crb embryos assessed as number of centrosomes in pH3 -positive cells at […] at 24 hrs post fertilization by pH3 and gamma tubulin staining; assay type: cell-based
In short: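 Centrosomes detected with a monoclonal anti-γ-tubulin antibody (1:1,000) in embryos treated overnight with […] drug.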

Danio rerio [7] = species on record: Danio rerio; assay: Inhibition of B-myb-mediated mitotic deffects in zebrafish bmyb mutant crb embryos assessed as increase in cyclin B1 mRNA expression
In short: (§3)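 Wild-type and crb embryos treated with […] drug, then whole-mount in situ hybridization for cyclin B1.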

Danio rerio [8] = species on record: Danio rerio; assay: Inhibition of B-myb-mediated mitotic deffects in zebrafish bmyb mutant crb embryos assessed as suppression of cells without spindles at 8 mM at 24 hrs post fertilization by pH3 and alpha tubulin staining
In short: (§4)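 Embryos treated overnight with […] drug, then double-stained for α-tubulin and pH3. Spindles counted in the body distal to the yolk ball. DAPI-stained cells with condensed chromatin counted manually in one field at the tail tip.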

Danio rerio [9] = species on record: Danio rerio; assay: Inhibition of B-myb-mediated mitotic deffects in zebrafish bmyb mutant crb embryos assessed as suppression of apoptosis at 8 mM at 24 hrs post fertilization by TUNEL assay
In short: (§5)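 Embryos treated overnight (from 4 hpf) with […] drug, washed at 24 hpf. Apoptosis read by TUNEL staining at 24 hpf, and by brain opacity morphology at 30 hpf.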

B-myb (Danio rerio) [10] = molecular target: T1, B-myb (Danio rerio); assay: Inhibition of B-myb-mediated mitotic deffects in wild-type zebrafish assessed as suppression of apoptosis at […] at 24 hrs post fertilization by TUNEL assay; in short: as §5
Danio rerio [11] = species on record: Danio rerio; assay: Inhibition of B-myb-mediated mitotic deffects in zebrafish bmyb mutant crb embryos assessed as reduction in abnormalities in mitotic spindle by pH3 and alpha tubulin staining; conditions: concentration not given here; in short: as §4
B-myb (Danio rerio) [12] = molecular target: T1, B-myb (Danio rerio); assay: Inhibition of B-myb-mediated mitotic deffects in wild-type zebrafish embryo assessed as accumulation of cells in early S phase at […] at 24 hrs post fertilization for 6 hrs by flow cytometry in presence of 10 mM BrdU
In short: (§6)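 Wild-type embryos exposed 24–30 hpf (6 h at 28.5 °C) to […] drug. Embryos disaggregated, immunostained for pH3 and DNA content measured by flow cytometry (G1/S/G2M fractions). For S-phase confirmation, embryos labelled with BrdU and incorporation read by whole-mount immunostaining and FACS.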

B-myb (Danio rerio) [13] = molecular target: T1, B-myb (Danio rerio); assay: Inhibition of B-myb-mediated mitotic deffects in wild-type Zebrafish assessed as suppression of cells without spindles at […] at 24 hrs post fertilization by pH3 and alpha tubulin staining; in short: as §4
Danio rerio [14] = species on record: Danio rerio; assay: Inhibition of B-myb-mediated mitotic deffects in zebrafish bmyb mutant embryo assessed as increase in mitotic cells with condensed chromatin at 10 uM by pH3 and alpha tubulin staining; assay type: cell-based
B-myb (Danio rerio) [15] = molecular target: T1, B-myb (Danio rerio); assay: Inhibition of B-myb-mediated mitotic deffects in wild-type zebrafish assessed as increase in cyclin B1 mRNA expression; in short: as §3
Danio rerio [16] = species on record: Danio rerio; assay: Inhibition of B-myb-mediated mitotic deffects in zebrafish bmyb mutant crb embryos assessed as suppression of polyploidy at 8 mM at 24 hrs post fertilization by TUNEL assay; in short: as §1
B-myb (Danio rerio) [17] = molecular target: T1, B-myb (Danio rerio); assay: Inhibition of B-myb-mediated mitotic deffects in wild-type zebrafish embryo assessed as accumulation of cells in early S phase at […] at 24 hrs post fertilization for 6 hrs by flow cytometry; in short: as §6
Danio rerio [18] = species on record: Danio rerio; assay: Inhibition of B-myb-mediated mitotic deffects in zebrafish bmyb mutant crb embryos at […]; conditions: TDE = time-dependent effect; in short: as §2
Danio rerio [19] = species on record: Danio rerio; assay: Inhibition of B-myb-mediated mitotic deffects in zebrafish bmyb mutant embryo assessed as intra-Sphase and G2/M checkpoint inhibition in presence of 2 mM caffeine at 10 ug/ml
In short: (§7)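 crb embryos given 2 mM caffeine or none at 4 hpf. Thirty minutes later […] aphidicolin added, then incubated overnight to 24 hpf at 28.5 °C in E3 with 1% DMSO. Mitotic accumulation read by whole-mount phospho-histone H3 staining, with pH3-positive cells counted in the tail distal to the yolk extension.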

Danio rerio [20] = species on record: Danio rerio; assay: Inhibition of B-myb-mediated mitotic deffects in zebrafish bmyb mutant crb embryos at 50 mM
Danio rerio [21] = species on record: Danio rerio; assay: Inhibition of B-myb-mediated mitotic deffects in zebrafish bmyb mutant embryo assessed as intra-Sphase and G2/M checkpoint inhibition at 10 ug/ml; in short: as §7
Danio rerio [22] = species on record: Danio rerio; assay: Inhibition of B-myb-mediated mitotic deffects in zebrafish bmyb mutant crb embryos at 50 mM
In short: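 crb heterozygote intercross embryos exposed from 4 hpf to 24 hpf at 28.5 °C in E3 with 1% DMSO (aphidicolin […]; hydroxyurea 50 mM). Fixed in 4% paraformaldehyde, whole-mount stained for phospho-histone H3 (Ser10), genotyped by RFLP. pH3-positive cells counted in the tail distal to the yolk extension, or mutant phenotype scored by eye.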

**Q.** With O=C(Nc1ncccc1O)C12CC3CC(CC(C3)C1)C2 [PERSYNTHAMIDE] as the compound, how does the inhibition (Danio rerio [1]) read?
**A.** Active

**Q.** And the inhibition (B-myb (Danio rerio) [2])?
**A.** Active

**Q.** And the Activity [3]?
**A.** 60%

**Q.** What about the inhibition (B-myb (Danio rerio) [4]) of the same compound?
**A.** Active

**Q.** And the ED50 (Danio rerio [5])?
**A.** 5 µM

**Q.** And the inhibition (Danio rerio [6])?
**A.** Active

**Q.** And the inhibition (Danio rerio [7])?
**A.** Active

**Q.** What about the inhibition (Danio rerio [8]) of the same compound?
**A.** Active

**Q.** What about the inhibition (Danio rerio [9]) of the same compound?
**A.** Active

**Q.** What about the inhibition (B-myb (Danio rerio) [10]) of the same compound?
**A.** Active

**Q.** What about the inhibition (Danio rerio [11]) of the same compound?
**A.** 55%

**Q.** And the inhibition (B-myb (Danio rerio) [12])?
**A.** Active

**Q.** What about the inhibition (B-myb (Danio rerio) [13]) of the same compound?
**A.** Active

**Q.** And the fold change (FC) (Danio rerio [14])?
**A.** 4

**Q.** And the inhibition (B-myb (Danio rerio) [15])?
**A.** Active

**Q.** And the inhibition (Danio rerio [16])?
**A.** Active

**Q.** And the inhibition (B-myb (Danio rerio) [17])?
**A.** Active

**Q.** And the inhibition (Danio rerio [18])?
**A.** tde

**Q.** Which inhibition (Danio rerio [19]) does the source give for C[C@@]1(CO)[C@H](O)CC[C@@]2(C)[C@H]1CC[C@H]1C[C@@H]3C[C@@]12CC[C@]3(O)CO here?
**A.** Active

**Q.** And the inhibition (Danio rerio [20])?
**A.** Active

**Q.** And the inhibition (Danio rerio [21])?
**A.** Active

**Q.** And the inhibition (Danio rerio [22])?
**A.** Active

**Q.** What does the source list for NC(=O)NO?
**A.** inhibition (Danio rerio [20]): Active; inhibition (Danio rerio [22]): Active

From ChEMBL document CHEMBL1221164, “Small molecules that delay S phase suppress a zebrafish bmyb mutant” (2005)
